Usually inhibition stands for the drop in the measured response relative to a control, in per cent.

Active and inactive are the calls of the source.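 Rule for the calls, unless noted: active = NADPH fluorescence slope more negative than the mean of all samples by about 3 SD, 99.7% confidence; inactive = the rest.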

Test [1] in a line: inhibitors of TNFa-induced NFkB p65 translocation, primary screen, imaging, HUVEC, MLSMR starter and 10KST1 sets (AID 438;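 active = inhibition above 20% together with a positive visual image hit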;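 note: compound added about 3h40 before a 20 min TNFalpha stimulation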;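 for inhibition: signal is the nuclear over cytoplasmic p65 intensity ratio per well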). The settings on record: HUVEC TNFa-induced p65 nuclear translocation; cell count: measured here: nuclei count (cytotoxicity indicator), at 2.08 µM; inhibition: at 2 µM, stronger effect = higher value, 0% TNFa-plus-vehicle, 100% no-TNFa wells.
Test [2] in a line: inhibitors of mutant huntingtin aggregation, primary screen, imaging, exon1htt(103Q)mCFP cells, high-content imaging (AID 483;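 active = visual image review flags a hit and inhibition of aggregation exceeds 20%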;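 note: compound exposure lasted 3 days before fixation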;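 for nuclei count: percent of the per-plate median nuclei count of sample wells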). Conditions: exon1htt(103Q)mCFP cell line, aggregate imaging, at 2 µM; inhibition of aggregation: stronger effect = higher value; nuclei count: measured here: cell count, toxicity.
A short description of test [3]: inhibitors of E-selectin induction by TNFa, primary screen, imaging, HUVEC, immunofluorescence, MLSMR starter and 10KST1 sets (AID 487;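 active = visually confirmed hit in the image check and inhibition above 20%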;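 for inhibition: signal is fraction of cell area covered by stained E-selectin grains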;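 for nuclei count: 100% = median nuclei count of all wells on the same plate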). The settings on record: HUVEC TNFalpha-induced E-selectin immunofluorescence imaging, at 2 µM; inhibition: stronger effect = higher value; nuclei count: measured here: cell number, toxicity.
Test [4] addresses Voltage-gated potassium channel subunit beta-2 (Rattus norvegicus) (UniProt P62483). Nature of the test: KvBeta enzyme negative modulators, primary screen, biochemical, NADPH fluorescence (AID 622;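 active = fluorescence slope higher than the sample average by over 3 SD, cut at about -0.22 in these data, passing the limit was not always enough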;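 note: slope of raw intensity against log time taken from 70 to 1610 s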). Conditions: recombinant KvBeta, 4-cyanobenzaldehyde reduction, at 10 µM, stronger effect = higher value.
Test [5] shares this target. In words: KvBeta positive modulators, primary screen, biochemical, NADPH fluorescence (AID 623).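 Note: fluorescence intensity change per second fitted from 20 to 320 s.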 The settings on record: Recombinant KvBeta, NADPH fluorescence decrease slope, 10 min; at 10 µM; stronger effect = lower value.
The target of test [6] is Muscarinic acetylcholine receptor M4 (Homo sapiens) (UniProt P08173). In words: compounds altering M4/GIRK thallium flux, either direction, primary screen, M4 allosteric agonist project, cell-based, HEK293 M4/GIRK, BTC-AM (AID 625;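 active = fluorescence slope after compound addition differing from the mean of all tested samples at 99.7% confidence, mostly higher but some lower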;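 note: thallium influx through GIRK channels coupled to M4 in HEK293 cells with BTC-AM dye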). The settings on record: at 10 µM, actives lie on both sides. The procedure, abridged: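 assay system = HEK293 cells with M4 receptor and GIRK channels | medium = pH 7.3 thallium assay buffer | doses = 10 µM final, single point | timing = cells overnight at 37 °C, BTC-AM loading 1 h, reads 2 min total | signal = BTC-AM fluorescence, 1 Hz kinetic reads | read-out = post-addition slope, 15–24 s, of baseline-normalized fluorescence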
Chain of Muscarinic acetylcholine receptor M4 (Homo sapiens) (P08173 whole entry, looked up): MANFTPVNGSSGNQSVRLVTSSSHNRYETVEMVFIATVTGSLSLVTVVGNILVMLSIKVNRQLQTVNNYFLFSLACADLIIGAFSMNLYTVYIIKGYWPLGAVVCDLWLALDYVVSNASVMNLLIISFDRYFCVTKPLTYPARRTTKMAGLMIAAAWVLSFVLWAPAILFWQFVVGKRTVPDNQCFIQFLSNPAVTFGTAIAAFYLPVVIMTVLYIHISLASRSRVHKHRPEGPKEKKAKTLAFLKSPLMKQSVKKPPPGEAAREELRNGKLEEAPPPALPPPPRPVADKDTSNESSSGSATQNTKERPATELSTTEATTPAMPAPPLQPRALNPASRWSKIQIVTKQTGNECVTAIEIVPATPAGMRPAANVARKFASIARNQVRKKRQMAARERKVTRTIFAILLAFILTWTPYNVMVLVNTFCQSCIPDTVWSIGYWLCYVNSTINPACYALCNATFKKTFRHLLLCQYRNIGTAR

Test [7] in a line: inhibitors of Sendai virus-induced IRF3 signaling, primary screen, TLR/RLR signaling modifier project, cell-based, Sendai virus stimulus, luciferase, 10K MLSCN set (AID 602276;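 active = inhibition at or above 50% at 10 µM; inactive = inhibition below 50%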;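 note: firefly luciferase from ISG56 promoter only with Renilla not read in this screen; 0% = Sendai virus plus DMSO and 100% = medium plus DMSO without virus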). Conditions: HEK293 RL24 IRF3 luciferase reporter, at 10 µM, stronger effect = higher value. (Reporter assays use an easily measured gene product as a stand-in for the process of interest.)
Test [8] in a line: inhibitors of poly I:C-induced TLR3 signaling, primary screen, cell-based, poly I:C stimulus, luciferase, 10K MLSCN set (AID 602277;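 active = inhibition of the reporter signal at or above 50%; inactive = inhibition below 50%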). Conditions: HEK293-TLR3 RL24 IRF3 luciferase reporter, at 10 µM, stronger effect = higher value.

Chain of Voltage-gated potassium channel subunit beta-2 (Rattus norvegicus) (P62483 whole entry, looked up): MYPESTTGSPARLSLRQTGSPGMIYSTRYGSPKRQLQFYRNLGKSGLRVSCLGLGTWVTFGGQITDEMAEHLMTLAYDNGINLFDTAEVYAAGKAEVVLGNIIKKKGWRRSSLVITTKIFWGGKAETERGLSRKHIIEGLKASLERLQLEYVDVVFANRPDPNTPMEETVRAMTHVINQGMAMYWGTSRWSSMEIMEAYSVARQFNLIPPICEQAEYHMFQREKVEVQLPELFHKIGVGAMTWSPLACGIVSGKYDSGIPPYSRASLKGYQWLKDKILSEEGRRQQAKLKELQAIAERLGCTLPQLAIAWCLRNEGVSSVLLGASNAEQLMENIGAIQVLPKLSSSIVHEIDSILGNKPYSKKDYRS

Take `O=C(Nc1ccc(N2CCCC2=O)cc1)c1cccc(F)c1`: the cell count in test [1] stood at 226. Further, the inhibition in test [1] is -5.9% (inactive); in test [3], -11.4% (inactive); in test [7], -49% (inactive); in test [8] it was -122% (inactive). For the same molecule, in test [2], the inhibition of aggregation is 15.3% (inactive). The nuclei count amounted to 90.3% in test [2] and 71.5% in test [3]. In addition, the results for the fluorescence slope in test [4] and in test [6] were -0.461 (inactive) and 0.00447 (inactive), respectively. In test [5], the NADPH fluorescence slope was 2e-05 (inactive).

Regarding `CCS(=O)(=O)c1nc2ccccc2n1CC(=O)N1CCOCC1`, the cell count in test [1] amounted to 581. In addition, the inhibition in test [1] was -4.1% (inactive); in test [3] it was -85.4% (inactive); in test [7], 16.1% (inactive); in test [8], 10.7% (inactive). The inhibition of aggregation in test [2] is -22.2% (inactive). For the same molecule, the nuclei count in test [2] came to 95.9%; in test [3], 98.1%. The fluorescence slope was -0.589 (inactive) in test [4] and 0.00736 (inactive) in test [6]. Moreover, the NADPH fluorescence slope in test [5] was -3e-05 (inactive).

On to `Cc1nc(-c2cnn(-c3ccccc3)c2)c2cc(C)oc2n1`, for which the cell count in test [1] is 312. Also, the inhibition in test [1] was -2.8% (inactive); in test [3], -48.6% (inactive); in test [7], 10.4% (inactive); in test [8] it was -22.9% (inactive). Further, in test [2], the inhibition of aggregation is 10.4% (inactive). The nuclei count worked out at 85.8% in test [2] and 159% in test [3]. Also, the fluorescence slope was -0.572 (inactive) in test [4] and 0.0027 (inactive) in test [6]. The NADPH fluorescence slope in test [5] is 9.5e-07 (inactive).

With `O=C(Nc1nncs1)c1ccccc1NS(=O)(=O)c1cccs1`, the cell count in test [1] came out at 326. The inhibition was 21.9% (inactive) in test [1], -44.6% (inactive) in test [3], -6.81% (inactive) in test [7] and -4.84% (inactive) in test [8]. The inhibition of aggregation in test [2] is 5.1% (inactive). The nuclei count turned out to be 111% in test [2] and 108% in test [3]. In addition, the fluorescence slope was -0.0751 (inactive) in test [4] and 0.00575 (inactive) in test [6]. Also, the NADPH fluorescence slope in test [5] is -1.1e-05 (inactive).

`Cc1cc(C)c2cc(CN(CC3CCCO3)C(=O)NC3CCCCC3)c(=O)[nH]c2c1` (centres undefined): the cell count in test [1] was 598. Moreover, the inhibition in test [1] is -21% (inactive); in test [3], -28.1% (inactive); in test [7] it was 16.7% (inactive); in test [8], 17.3% (inactive). The inhibition of aggregation in test [2] is -17.9% (inactive). The nuclei count came to 109% in test [2] and 94% in test [3]. The fluorescence slope is -0.567 (inactive) in test [4] and 0.0057 (inactive) in test [6]. Moreover, the NADPH fluorescence slope in test [5] was -5.6e-05 (inactive).

`CSc1nnc2n(CCc3ccccc3)c(=O)c3c4c(sc3n12)CCCC4`: the cell count in test [1] stood at 295. Moreover, the inhibition in test [1] is -21.3% (inactive); in test [3] it was -22% (inactive); in test [7], 7.14% (inactive); in test [8], -1.7% (inactive). The inhibition of aggregation in test [2] was -2.1% (inactive). The nuclei count in test [2] amounted to 106%; in test [3], 112%. Further, the fluorescence slope is -0.476 (inactive) in test [4] and 0.00521 (inactive) in test [6]. The NADPH fluorescence slope in test [5] was -2.9e-05 (inactive).

Turning to `CCOc1ccc(CN2CCN(c3cc(C)nc4c5c(C)cc(C)nc5nn34)CC2)cc1`, in test [1], the cell count is 361. The inhibition in test [1] is -7.1% (inactive); in test [3], 1.9% (inactive); in test [7], 11.7% (inactive); in test [8] it was 22.8% (inactive). The inhibition of aggregation in test [2] was 5% (inactive). In addition, the nuclei count came out at 108% in test [2] and 114% in test [3]. Further, the values for the fluorescence slope in test [4] and in test [6] were -0.385 (inactive) and 0.00419 (inactive), respectively. In test [5], the NADPH fluorescence slope was 1.9e-05 (inactive).

With `CC(Oc1ccccc1)C(=O)N1CCCc2ccccc21` (centres undefined), in test [1], the cell count was 474. Further, the inhibition in test [1] was 9.1% (inactive); in test [3] it was -43.6% (inactive); in test [7], 2.1% (inactive); in test [8], 29.5% (inactive). Moreover, in test [2], the inhibition of aggregation was -2.8% (inactive). Further, the nuclei count in test [2] turned out to be 118%; in test [3] it was 112%. Further, the figures for the fluorescence slope in test [4] and in test [6] were -0.239 (inactive) and 0.00527 (inactive), respectively. Moreover, the NADPH fluorescence slope in test [5] was 1.4e-05 (inactive).

For `COc1ccc(S(=O)(=O)n2ccnc2)c2cccnc12`, the cell count in test [1] worked out at 442. Moreover, the inhibition in test [1] was -21.1% (inactive); in test [3], 20.6% (inactive); in test [7] it was 0.31% (inactive); in test [8] it was 8.74% (inactive). In addition, the inhibition of aggregation in test [2] is 1% (inactive). Moreover, the nuclei count worked out at 82% in test [2] and 85.1% in test [3]. The figures for the fluorescence slope in test [4] and in test [6] were -0.358 (inactive) and 0.00671 (inactive), respectively. For the same molecule, the NADPH fluorescence slope in test [5] was 7.3e-05 (inactive).

For the molecule `O=C(NC1CCc2ccccc21)C1CCN(S(=O)(=O)c2ccc(-n3cnnn3)cc2)CC1` (centres undefined), the cell count in test [1] amounted to 698. Moreover, the inhibition in test [1] was 7.5% (inactive); in test [3] it was -37.5% (inactive); in test [7], 15.1% (inactive); in test [8], 30.1% (inactive). In test [2], the inhibition of aggregation was -23.2% (inactive). Further, the results for the nuclei count in test [2] and in test [3] were 118% and 91.8%, respectively. For the same molecule, the figures for the fluorescence slope in test [4] and in test [6] were -0.553 (inactive) and 0.00483 (inactive), respectively. The NADPH fluorescence slope in test [5] is 1.5e-06 (inactive).

Regarding `COc1ccccc1-c1nc(C(F)(F)F)c(OC)o1`, in test [1], the cell count came out at 469. In addition, the inhibition is -3.3% (inactive) in test [1], -126% (inactive) in test [3], 21.1% (inactive) in test [7] and 11.8% (inactive) in test [8]. The inhibition of aggregation in test [2] is -0.2% (inactive). Also, the nuclei count was found to be 120% in test [2] and 215% in test [3]. The fluorescence slope is -0.423 (inactive) in test [4] and 0.00491 (inactive) in test [6]. In addition, in test [5], the NADPH fluorescence slope was -9.3e-07 (inactive).

Consider `CCc1ccccc1NC(=O)CN(c1cccc(OC)c1)S(C)(=O)=O`, for which the cell count in test [1] turned out to be 345. Moreover, the inhibition in test [1] was 2.5% (inactive); in test [3] it was -28.2% (inactive); in test [7] it was -7.55% (inactive); in test [8], -6.22% (inactive). Further, the inhibition of aggregation in test [2] is -3.1% (inactive). For the same molecule, the nuclei count in test [2] is 99%; in test [3], 111%. Besides, the fluorescence slope was -0.544 (inactive) in test [4] and 0.00451 (inactive) in test [6]. For the same molecule, the NADPH fluorescence slope in test [5] is -7.9e-05 (inactive).

On to `CCOCCCNC(=O)C1CCN(C(=O)Nc2ccc(Cl)cc2)CC1`, for which, in test [1], the cell count stood at 437. Besides, the inhibition is -5% (inactive) in test [1], -40.5% (inactive) in test [3], 10.2% (inactive) in test [7] and 21.5% (inactive) in test [8]. Besides, the inhibition of aggregation in test [2] is -2.7% (inactive). In addition, the values for the nuclei count in test [2] and in test [3] were 106% and 90.7%, respectively. For the same molecule, the fluorescence slope was -0.324 (inactive) in test [4] and 0.00707 (inactive) in test [6]. Besides, in test [5], the NADPH fluorescence slope was -6.3e-05 (inactive).

As to `COCCN(CC(=O)NC1CCCCC1)C(=O)CSc1nc2ccccc2o1`, the cell count in test [1] worked out at 666. Further, the inhibition is 12.1% (inactive) in test [1], -28.2% (inactive) in test [3], 2.87% (inactive) in test [7] and 18.7% (inactive) in test [8]. In test [2], the inhibition of aggregation is 3.4% (inactive). For the same molecule, the nuclei count was found to be 105% in test [2] and 120% in test [3]. The fluorescence slope is -0.469 (inactive) in test [4] and 0.00558 (inactive) in test [6]. Further, the NADPH fluorescence slope in test [5] is 2.1e-05 (inactive).

These data come from PubChem BioAssay.
